Results as given in ChEMBL document CHEMBL4145485, “Design, synthesis, biological evaluation and docking studies of new 3-(4,5-dihydro-1H-pyrazol/isoxazol-5-yl)-2-phenyl-1H-indole derivatives as potent antioxidants and 15-lipoxygenase inhibitors” (Eur J Med Chem, 2018).
pIC50: −log10 of the molar value. Values after ≈ are worked out from the molar mass of the structure shown.

Experiments:
[1] = Antioxidant activity assessed as inhibition of DPPH radical formation after 30 mins; assay type: functional
Method in brief: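 Test compound at […] mixed 1:1 with […], kept dark at room temperature 30 min, absorbance read at 517 nm. Ascorbic acid as positive control, DMSO as blank. % scavenging taken against a no-compound control. IC50 by linear regression of the dose-response, in mg/mL, mean ± SD of three replicates.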

[2] = Inhibition of soybean 15-LOX using arachidonic acid or linoleic acid as substrate preincubated with enzyme followed by substrate addition up to 5 mins by chromogenic method; set-up: species or system Glycine max
Method in brief: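 Kit-based assay: soybean LOX pre-mixed with test compound ([…], in DMSO), started with arachidonic or linoleic acid, shaken at least 5 min. Chromogen added to stop and develop, absorbance at 490–500 nm. Quercetin as positive control, DMSO as 100% activity, buffer as blank. IC50 from non-linear dose-response of % inhibition.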

[3] = Antioxidant activity in PBS buffer assessed as NO scavenging activity after 90 mins in presence of sodium nitroprusside by Griess assay; assay type: functional
Method in brief: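 Test compound at […] mixed 1:1 with 10 mM sodium nitroprusside in PBS pH 7.4, held 90 min at room temperature. Equal volume of Griess reagent (1% sulphanilamide, 0.1% naphthyl ethylene diamine in 2.5% […]) added, absorbance at 546 nm. Ascorbic acid as positive control, DMSO as blank. IC50 by linear regression, mg/mL, mean ± SD of three.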

[4] = Antioxidant activity assessed as superoxide dismutase-like activity by measuring inhibition of xanthine oxidase-induced superoxide anion level measured ever 30 secs for 5 mins by NBT reduction assay; assay type: functional
Method in brief: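 Kit-based assay at room temperature in cuvettes: reaction buffer, xanthine and NBT, then test compound ([…]), then xanthine oxidase. A550 read every 30 s from 30 s to 5 min 30 s. Rate per minute compared with a negative control gives % inhibition. IC50 from non-linear dose-response, mean ± SEM of three. Ascorbic acid as reference.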

[5] = Potency index, ratio of ascorbic acid IC50 to compound IC50 for antioxidant activity assessed as inhibition of DPPH radical; assay type: functional
Glycine max = experiment: Potency index, ratio of quercetin IC50 to compound IC50 for inhibition of soybean 15-LOX
[6] = Potency index, ratio of ascorbic acid IC50 to compound IC50 for antioxidant activity in PBS buffer assessed as NO scavenging activity; assay type: functional
[7] = Potency index, ratio of ascorbic acid IC50 to compound IC50 for antioxidant activity assessed as superoxide dismutase-like activity by measuring inhibition of xanthine oxidase-induced superoxide anion level; assay type: functional

| SMILES | IC50 [1] [µg/mL] | pIC50 [2] | IC50 [3] [µg/mL] | pIC50 [4] | Ratio IC50 (Glycine max) | Ratio IC50 [5] | Ratio IC50 [6] | Ratio IC50 [7] |
| --- | --- | --- | --- | --- | --- | --- | --- | --- |
| CN1N=C(c2ccncc2)CC1c1c(-c2ccccc2)[nH]c2ccccc12 (configuration not stated) | 33.1 (≈ 93.9 µM) | 5.03 | 37.1 | 5.27 | – | – | – | – |
| CC(=O)N1N=C(c2ccncc2)CC1c1c(-c2ccccc2)[nH]c2ccccc12 (configuration not stated) | 98.54 (≈ 259 µM) | 5.06 | 29.14 | 5.26 | – | – | – | – |
| c1ccc(-c2[nH]c3ccccc3c2C2CC(c3cccs3)=NN2)cc1 (configuration not stated) | 18.3 (≈ 53.3 µM) | 5.03 | 24.04 | 5.19 | – | – | – | – |
| O=c1c(O)c(-c2ccc(O)c(O)c2)oc2cc(O)cc(O)c12 [QUERCETIN] | – | 5.16 | – | – | – | – | – | – |
| O=C(c1ccccc1)N1N=C(c2cccnc2)CC1c1c(-c2ccccc2)[nH]c2ccccc12 (configuration not stated) | 48.21 (≈ 109 µM) | 5.14 | 50.33 | 5.34 | – | – | – | – |
| O=C(c1ccccc1)N1N=C(c2ccncc2)CC1c1c(-c2ccccc2)[nH]c2ccccc12 (configuration not stated) | 107.32 (≈ 243 µM) | 5.29 | 52.54 | 5.37 | – | – | – | – |

Continued by rising pIC50 [4], values first:

| IC50 [1] [µg/mL] | pIC50 [2] | IC50 [3] [µg/mL] | pIC50 [4] | Ratio IC50 (Glycine max) | SMILES | Ratio IC50 [5] | Ratio IC50 [6] | Ratio IC50 [7] |
| --- | --- | --- | --- | --- | --- | --- | --- | --- |
| 117.5 (≈ 341 µM) | 5.12 | 233.4 | 5.37 | – | c1ccc(-c2[nH]c3ccccc3c2C2CC(c3cccs3)=NO2)cc1 (configuration not stated) | – | – | – |
| 60.7 (≈ 179 µM) | 5.17 | 116.7 | 5.45 | – | c1ccc(-c2[nH]c3ccccc3c2C2CC(c3cccnc3)=NO2)cc1 (configuration not stated) | – | – | – |
| 23.4 (≈ 133 µM) | – | 24.5 | 5.45 | – | O=C1O[C@H]([C@@H](O)CO)C(O)=C1O [ASCORBIC ACID] | – | – | – |
| 15.83 (≈ 46.8 µM) | 5.18 | 20.99 | 5.49 | – | c1ccc(-c2[nH]c3ccccc3c2C2CC(c3ccncc3)=NN2)cc1 (configuration not stated) | – | – | – |
| 37.97 (≈ 99.8 µM) | 5.34 | 29.8 | 5.59 | – | CC(=O)N1N=C(c2cccnc2)CC1c1c(-c2ccccc2)[nH]c2ccccc12 (configuration not stated) | – | – | – |
| 59.94 (≈ 177 µM) | 5.31 | 70.5 | 5.73 | – | c1ccc(-c2[nH]c3ccccc3c2C2CC(c3ccncc3)=NO2)cc1 (configuration not stated) | – | – | – |
| 13.61 (≈ 40.2 µM) | 5.42 | 35.01 | 5.75 | 1.8 | c1ccc(-c2[nH]c3ccccc3c2C2CC(c3cccnc3)=NN2)cc1 (configuration not stated) | 1.7 | 0.7 | 2 |
